According to ChEMBL document CHEMBL2380307, “Discovery of diarylurea P2Y(1) antagonists with improved aqueous solubility” (Bioorg Med Chem Lett, 2013):

How the values were obtained:
[1] = Lipophilicity, log P of the compound by RP-HPLC analysis; assay type: physicochemical
[2] = Oral bioavailability in rat at 1 mg/kg; assay type: ADME, organism-based; settings: in vivo
How it was run: (§1)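 Rat PK. Dosing was either 1 mg/kg IV/PO in 10% DMAC/10% EtOH/10% cremophor/70% H2O, or 1 mg/kg IV in 10% EtOH/10% cremophor/80% H2O, or 2 mg/kg IV with 5 mg/kg PO in 10% EtOH/10% cremophor/80% H2O. Read-outs: CL, Vss, t1/2, F.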

Rattus norvegicus = assay: Volume of distribution at steady state in rat at 1 mg/kg, iv and po; assay type: ADME, organism-based; parameters: dose 1 mg/kg, route oral; settings: in vivo
How it was run: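 Rats dosed at 1 mg/kg by both IV and PO routes in 10% DMAC/10% EtOH/10% cremophor/70% H2O. Steady-state volume of distribution was derived from the IV plasma profile.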

[3] = Half life in rat at 1 mg/kg, iv and po; assay type: ADME, organism-based; parameters: dose 1 mg/kg, route oral; settings: in vivo; how it was run: as §1
[4] = Permeability from apical to basolateral side of human Caco2 cells; assay type: ADME, cell-based; settings: Caco-2, read-out: permeability
[5] = (§2) Metabolic stability in rat liver microsomes assessed as compound remaining after 10 mins; assay type: ADME, Microsome; settings: liver microsomes, read-out: Stability
How it was run: (§3)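 Liver microsomes incubated for 10 min; read-out is percentage of parent remaining.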

[6] = (§4) Metabolic stability in human liver microsome assessed as compound remaining after 10 mins; assay type: ADME, microsomes; settings: liver microsomes, read-out: Stability
Liver microsomes [7] = assay: as §2; assay type: ADME, Microsome; settings: microsomes, 10 min; how it was run: as §3
Plasma [8] = assay: Plasma concentration in rat at 1 mg/kg, iv followed by administered 25 mg/kg/hr of sustaining dose; assay type: ADME, organism-based; settings: in vivo
How it was run: (§5)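 Rats pretreated IV with a loading dose plus sustaining infusion (1 + 2.5, 1 + 5, 1 + 10 or 1 + 25 mg/kg + mg/kg/h). Arterial thrombosis was induced with FeCl2, and thrombus weight was measured; plasma concentrations were measured at each dose. n=6–8 per dose. Vehicle controls received 10% DMA/90% 5% dextrose IV.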

Plasma [9] = assay: Plasma concentration in rat at 1 mg/kg, iv followed by administered 10 mg/kg/hr of sustaining dose; assay type: ADME, organism-based; settings: in vivo; how it was run: as §5
Plasma [10] = assay: Plasma concentration in rat at 1 mg/kg, iv followed by administered 5 mg/kg/hr of sustaining dose; assay type: ADME, organism-based; settings: in vivo; how it was run: as §5
Plasma [11] = assay: Plasma concentration in rat at 1 mg/kg, iv followed by administered […] of sustaining dose; assay type: ADME, organism-based; settings: in vivo
Plasma [12] = assay: Plasma concentration in rabbit cuticle bleeding model at 15 mg/kg, iv followed by administered 23.4 mg/kg/hr of sustaining dose; assay type: ADME, organism-based, Oryctolagus cuniculus; settings: in vivo
How it was run: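 Rabbit cuticle bleeding model with IV loading dose plus sustaining infusion (15 or 9 mg/kg + 23.4 mg/kg/h). Measured ex vivo platelet aggregation blockade, cuticle bleeding time, average plasma concentration and blood pressure.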

Liver microsomes [13] = assay: as §4; assay type: ADME; settings: microsomes, 10 min
[14] = Half life in rat at 1 mg/kg, iv; assay type: ADME, organism-based; parameters: dose 1 mg/kg, route intravenous; settings: in vivo; how it was run: as §1
[15] = Clearance in rat at 1 mg/kg, iv; assay type: ADME, organism-based; parameters: dose 1 mg/kg, route intravenous; settings: in vivo; how it was run: as §1
[16] = Volume of distribution at steady state in rat at 1 mg/kg, iv; assay type: ADME, organism-based; parameters: dose 1 mg/kg, route intravenous; settings: in vivo, read-out: Vdss
How it was run: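 Rat PK: single 1 mg/kg IV dose in 10% EtOH/10% cremophor/80% H2O. Vss was derived from plasma concentration–time data.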

[17] = Half life in rat at 2 mg/kg, iv and 5 mg/kg, po; assay type: ADME, organism-based; settings: in vivo; how it was run: as §1
[18] = Oral bioavailability in rat at 5 mg/kg; assay type: ADME, organism-based; settings: in vivo; how it was run: as §1
[19] = Volume of distribution at steady state in rat at 2 mg/kg, iv and 5 mg/kg, po; assay type: ADME, organism-based; settings: in vivo, read-out: Vdss
How it was run: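 Rats given 2 mg/kg IV and 5 mg/kg PO in 10% EtOH/10% cremophor/80% H2O. Vss was obtained from the IV pharmacokinetic profile.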

[20] = Clearance in rat at 2 mg/kg, iv and 5 mg/kg, po; assay type: ADME, organism-based; settings: in vivo; how it was run: as §1

SMILES: CC(C)(C)c1ccccc1Oc1ncccc1NC(=O)Nc1ccc(N2CCN(Cc3ccccc3)CC2)cc1
- logP [1]: 5.8

SMILES: CC(C)CN1CCC(COc2ccc(NC(=O)Nc3cccnc3Oc3ccccc3C(C)(C)C)cc2)CC1
- logP [1]: 4.5

SMILES: CC(C)(C)c1ccccc1Oc1ncccc1NC(=O)Nc1ccc(OC(F)(F)F)cc1
- logP [1]: 5.7
- bioavailability [2]: 7%
- Vdss (Rattus norvegicus): 5.6 L/kg
- half-life [3]: 15 h
- Papp A→B [4]: 2.1 ×10⁻⁶ cm/s
- remaining at 10 min [5]: 86%

SMILES: CC(C)(C)c1ccccc1Oc1ncccc1NC(=O)Nc1ccc(-c2ccccc2CO)cc1F
- logP [1]: 5.5

SMILES: CC(C)(C)c1ccccc1Oc1ncccc1NC(=O)Nc1ccc(OCC2CCN(Cc3ccccc3)CC2)cc1F
- logP [1]: 5.8

SMILES: CC(C)(C)c1ccccc1Oc1ncccc1NC(=O)Nc1ccc(C2(CO)CC2)cc1
- logP [1]: 4.6

SMILES: CN(C)CC(C)(C)COc1ccc(NC(=O)Nc2cccnc2Oc2ccccc2[Si](C)(C)C)cc1
- logP [1]: 4.7
- remaining at 10 min [6]: 29%

SMILES: CN(C)Cc1cccc(-c2ccc(NC(=O)Nc3cccnc3Oc3ccccc3C(C)(C)C)c(F)c2)c1
- logP [1]: 5.5

SMILES: CC(C)(C)c1ccccc1Oc1ncccc1NC(=O)Nc1ccc(C2(CN3CCCC3)CC2)cc1
- logP [1]: 3.7

SMILES: CC(C)(C)c1ccccc1Oc1ncccc1NC(=O)Nc1ccc(N2CCCCC2)cc1
- logP [1]: 5.5

SMILES: CN(C)Cc1ccc(NC(=O)Nc2cccnc2Oc2ccccc2C(C)(C)C)c(F)c1
- logP [1]: 4.2

SMILES: CC(C)(C)c1ccccc1Oc1ncccc1NC(=O)Nc1ccc(N2CCOCC2)cc1F
- logP [1]: 4.5

SMILES: COC(=O)C1(c2ccc(NC(=O)Nc3cccnc3Oc3ccccc3C(C)(C)C)cc2)CC1
- logP [1]: 5.1

SMILES: CN(C)CC(C)(C)COc1ccc(NC(=O)Nc2cccnc2Oc2ccccc2C(C)(C)C)cc1
- logP [1]: 5.1
- remaining at 10 min [6]: 12%
- Stability (Liver microsomes [7]): Unstable

SMILES: CN(C)Cc1ccccc1-c1ccc(NC(=O)Nc2cccnc2Oc2ccccc2C(C)(C)C)c(F)c1
- logP [1]: 5.3
- concentration (Plasma [8]): 13.7 µM
- concentration (Plasma [9]): 8.5 µM
- concentration (Plasma [10]): 3.6 µM
- concentration (Plasma [11]): 1.3 µM
- concentration (Plasma [12]): 5 µM
- Stability (Liver microsomes [13]): Unstable
- half-life [14]: 1.5 h
- clearance [15]: 158 mL/min/kg
- Vd [16]: 8.7 L/kg
- remaining at 10 min [5]: 24%

SMILES: CN1CCN(c2ccc(NC(=O)Nc3cccnc3Oc3ccccc3C(C)(C)C)cc2)CC1
- logP [1]: 3.9

SMILES: CC(C)CN1CCC(COc2ccc(NC(=O)Nc3cccnc3Oc3ccccc3C(C)(C)C)c(F)c2)CC1
- logP [1]: 5.2
- half-life [17]: 3.4 h
- bioavailability [18]: 40%
- Vd [19]: 5 L/kg
- clearance [20]: 22 mL/min/kg
- Papp A→B [4]: 1.6 ×10⁻⁶ cm/s
- remaining at 10 min [5]: 67%

SMILES: CN(C)CC(C)(C)COc1ccc(NC(=O)Nc2cccnc2Oc2ccccc2C(C)(C)C)c(F)c1
- logP [1]: 5.2
- Stability (Liver microsomes [13]): Unstable
- Stability (Liver microsomes [7]): Unstable

SMILES: CN(C)Cc1ccc(-c2ccc(NC(=O)Nc3cccnc3Oc3ccccc3C(C)(C)C)c(F)c2)cc1
- logP [1]: 5.4

SMILES: CC(C)(C)c1ccccc1Oc1ncccc1NC(=O)Nc1ccc(N2CCNCC2)cc1
- logP [1]: 3.2

SMILES: CC(C)CCN1CCC(COc2ccc(NC(=O)Nc3cccnc3Oc3ccccc3C(C)(C)C)c(F)c2)CC1
- logP [1]: 5.5

SMILES: COCC1(c2ccc(NC(=O)Nc3cccnc3Oc3ccccc3C(C)(C)C)cc2)CC1
- logP [1]: 5.2

SMILES: CC(C)N1CCC(COc2ccc(NC(=O)Nc3cccnc3Oc3ccccc3C(C)(C)C)c(F)c2)CC1
- logP [1]: 3.8
